Assay results collected from several papers.
AMY2: Pancreatic alpha-amylase (AMY2, Sus scrofa, UniProt P00690)
SIRT2: NAD-dependent protein deacetylase sirtuin-2 (SIRT2, Homo sapiens, UniProt Q8IXJ6)
CHRM2: Muscarinic acetylcholine receptor M2 (CHRM2, Homo sapiens, UniProt P08172)
HSD11B2: 11-beta-hydroxysteroid dehydrogenase type 2 (HSD11B2, Homo sapiens, UniProt P80365)

SMILES	target	test	conditions	inhibition [%]
CN(O)N=Nc1ccc(S(=O)(=O)Nc2nccs2)cc1	AMY2	enzyme activity, inhibitor	300 µg/mL	78.9
O=C1CC(CCNC(=S)NCCCC[C@H](NS(=O)(=O)c2cccc(F)c2)C(=O)N[C@@H](Cc2c[nH]c3ccccc23)C(=O)NC2CCC2)=NO1	SIRT2	enzyme activity, inhibitor	10 µM	9
Cc1noc(NS(=O)(=O)c2ccc(N=NN(O)c3ccccc3)cc2)c1C	AMY2	enzyme activity, inhibitor	300 µg/mL	73.7
CCCCNC(=S)NCCCC[C@H](NS(=O)(=O)c1cccc(F)c1)C(=O)N[C@@H](Cc1c[nH]c2ccccc12)C(=O)NC1CCC1	SIRT2	enzyme activity, inhibitor	1 µM	32
COc1cc(C=Cc2cc(-c3ccc(N(C)C)cc3)nc(O)n2)ccc1O	AMY2	enzyme activity, inhibitor, absorbance	2.5 µg/mL	60
CC(=S)NCCCC[C@H](NC(=O)OCc1ccccc1)C(=O)N[C@@H](Cc1c[nH]c2ccccc12)C(=O)N[C@@H](CCC(=O)O)C(N)=O	SIRT2	enzyme activity, inhibitor	10 µM	39
COc1cc(C=CC(=O)CC(c2ccc([N+](=O)[O-])cc2)n2ccnc2)ccc1O (centres unmarked)	AMY2	enzyme activity, inhibitor, absorbance	10 µg/mL	87.6
O=C(c1ccc(F)cc1)N(Cc1ccccc1)C1CCCCC1	CHRM2	cell-free assay	10 µM	16
Cc1cc(NS(=O)(=O)c2ccc(N=NN(O)c3ccccc3)cc2)no1	AMY2	enzyme activity, inhibitor	180 µg/mL	52.6
O=C(NC1CCC1)[C@H](Cc1c[nH]c2ccccc12)NC(=O)[C@H](CCCCNC(=S)NCCn1nn[nH]c1=O)NS(=O)(=O)c1cccc(F)c1	SIRT2	enzyme activity, inhibitor	100 µM	8
CN1CC(Oc2cnc(C#N)cc2-c2ccn3nc(NC(=O)C4CC4)cc3c2)C1	Receptor-interacting serine/threonine-protein kinase 1 (RIPK1, Homo sapiens, UniProt Q13546)	enzyme activity, inhibitor	1 µM	-4
CN(CCOc1ccc(CC2SC(=O)NC2=O)cc1)c1ccccn1 (centres unmarked)	HSD11B2	enzyme activity, inhibitor	20 µM, lysate	< 40
Cc1ccc(N(O)N=Nc2ccc(S(=O)(=O)Nc3onc(C)c3C)cc2)cc1	AMY2	enzyme activity, inhibitor	180 µg/mL	42.1
COc1cc(NC(C)=O)c(Cl)cc1C(=O)Nc1nccs1	Amine oxidase [flavin-containing] A (Maoa, Rattus norvegicus, UniProt P21396)	cell-free assay	10 µM	14.4
COc1cc(C=Cc2cc(-c3ccccc3)nc(O)n2)ccc1O	AMY2	enzyme activity, inhibitor, absorbance	2.5 µg/mL	66.3
CC(=S)NCCCC[C@H](NC(=O)OCc1ccccc1)C(=O)N[C@@H](Cc1c[nH]c2ccccc12)C(=O)N[C@@H](CCCCN)C(N)=O	SIRT2	enzyme activity, inhibitor	1 µM	36
CC/C(=N\NC(=O)NCc1cccc(O)c1)c1ccc(O)c(C)c1O	Fibroblast growth factor receptor 3 (FGFR3, Homo sapiens, UniProt P22607, V555L)	enzyme activity, inhibitor	0.1 µM	-0.1
CCCN(O)N=Nc1ccc(S(=O)(=O)Nc2cc(C)on2)cc1	AMY2	enzyme activity, inhibitor	120 µg/mL	31.6
CCCCCCCCCCCCNC(=O)CCCCC[C@H](NC(=O)OCc1ccccc1)C(=O)N[C@@H](Cc1c[nH]c2ccccc12)C(=O)NC(C)C	SIRT2	enzyme activity, inhibitor	100 µM	29
C=C(CC)C(=O)c1ccc(OCC(=O)O)c(Cl)c1Cl	HSD11B2	enzyme activity, inhibitor	20 µM, lysate	< 40
COc1cc(C=CC(=O)CC(c2ccc(N(C)C)cc2)n2ccnc2)ccc1O (centres unmarked)	AMY2	enzyme activity, inhibitor, absorbance	1.25 µg/mL	58.2
C[C@H]1O[C@H](O[C@H]2[C@H](O)[C@@H](O)[C@@H](O[C@H]3[C@H](O)[C@@H](O)C(O)O[C@@H]3CO)O[C@@H]2CO)[C@H](O)[C@@H](O)[C@@H]1N[C@H]1C=C(CO)[C@@H](O)[C@H](O)[C@H]1O (some centres unmarked)	AMY2	enzyme activity, inhibitor	30 µg/mL	32.1
CCCCCCCCCCCCNC(=S)NCCCC[C@H](NC(=O)OCc1ccccc1)C(=O)N[C@@H](Cc1c[nH]c2ccccc12)C(=O)N[C@@H](CC(N)=O)C(N)=O	SIRT2	enzyme activity, inhibitor	100 µM	16
Cc1ccc(N(O)N=Nc2ccc(S(=O)(=O)Nc3cc(C)on3)cc2)cc1	AMY2	enzyme activity, inhibitor	300 µg/mL	78.9
Oc1cccc(Nc2nc(-c3ccc(F)cc3F)cs2)c1	CHRM2	cell-free assay	10 µM	-43.3
Cc1cccc(N(O)N=Nc2ccc(S(=O)(=O)Nc3onc(C)c3C)cc2)c1	AMY2	enzyme activity, inhibitor	180 µg/mL	36.8
CCCCc1oc2ccccc2c1C(=O)c1cc(I)c(OCCN(CC)CC)c(I)c1	HSD11B2	enzyme activity, inhibitor	20 µM, lysate	< 40
CC(=S)NCCCC[C@H](NC(=O)OCc1ccccc1)C(=O)N[C@@H](Cc1c[nH]c2ccccc12)C(=O)N[C@@H](CC(N)=O)C(N)=O	SIRT2	enzyme activity, inhibitor	1 µM	26
O=C(O)CN1CCN(CC(=O)O)CCN(CC(=O)O)CC1	Hydroxyacylglutathione hydrolase, mitochondrial (Homo sapiens, UniProt Q16775)	cell-free assay	500 µM	5.98
